In brackets after ≈: the same amount, converted by molar mass.
Columns and labels:
Format in all cases: functional
Aspergillus niger = assay: Antimicrobial activity against Aspergillus niger MTCC 282 after 24 hrs by serial dilution method
Staphylococcus aureus = assay: Antimicrobial activity against Staphylococcus aureus ATCC 25923 after 24 hrs by serial dilution method; conditions: ATCC 25923, 24 h
Streptococcus pyogenes = assay: Antimicrobial activity against Streptococcus pyogenes MTCC 443 after 24 hrs by serial dilution method; conditions: MTCC 443, 24 h
Pseudomonas aeruginosa = assay: Antimicrobial activity against Pseudomonas aeruginosa MTCC 441 after 24 hrs by serial dilution method; conditions: MTCC 441, 24 h
[1] = tested on: Mycobacterium tuberculosis; assay: Antitubercular activity against Mycobacterium tuberculosis H37Rv ATCC 27294 by agar microdilution method
Summary of the method: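 Twofold dilutions in Middlebrook 7H10 agar with OADC supplement, 3 mL per well in 24-well plates, in duplicate. Final concentrations 1000, 500, 250, 125 and 62.5. Known CFU of H37Rv culture dispensed on top of agar in a negative-pressure biosafety hood. Incubated at 37 °C in a CO2 incubator. MIC read as the lowest concentration completely inhibiting growth and colony formation.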

Escherichia coli = assay: Antimicrobial activity against Escherichia coli ATCC 25922 after 24 hrs by serial dilution method; conditions: ATCC 25922, 24 h

**Q.** For `COC1=CC(=O)C[C@@H](C)[C@]12Oc1c(Cl)c(OC)cc(OC)c1C2=O` [GRISEOFULVIN], which MIC (Aspergillus niger; MTCC 282, 24 h) is on record?
**A.** The MIC was 100 µg/mL (≈ 283 µM).

**Q.** What does the source list for `COc1ccc(C2C(C#N)=C(N)Oc3c2ccc2cccnc32)cc1` (stereo not given)?
**A.** MIC (Staphylococcus aureus): 125 µg/mL (≈ 380 µM); MIC (Streptococcus pyogenes): 125 µg/mL (≈ 380 µM); MIC (Pseudomonas aeruginosa): 250 µg/mL (≈ 759 µM); MIC [1]: 250 µg/mL (≈ 759 µM); MIC (Escherichia coli): 250 µg/mL (≈ 759 µM); MIC (Aspergillus niger; MTCC 282, 24 h): 500 µg/mL (≈ 1520 µM)

**Q.** Which results are given for `COc1ccc(C2C(C#N)=C(N)Oc3ccccc32)cc1` (stereo not given)?
**A.** MIC (Staphylococcus aureus): 250 µg/mL (≈ 898 µM); MIC (Streptococcus pyogenes): 250 µg/mL (≈ 898 µM); MIC (Pseudomonas aeruginosa): 500 µg/mL (≈ 1800 µM); MIC [1]: 500 µg/mL (≈ 1800 µM); MIC (Escherichia coli): 500 µg/mL (≈ 1800 µM); MIC (Aspergillus niger; MTCC 282, 24 h): 1000 µg/mL (≈ 3590 µM)

**Q.** How did the MIC [1] turn out when `CO[C@H]1/C=C/O[C@@]2(C)Oc3c(C)c(O)c4c(O)c(c(/C=N/N5CCN(C)CC5)c(O)c4c3C2=O)NC(=O)/C(C)=C\C=C\[C@H](C)[C@H](O)[C@@H](C)[C@@H](O)[C@@H](C)[C@H](OC(C)=O)[C@@H]1C` [RIFAMPIN] was run?
**A.** Its MIC is 40 µg/mL (≈ 48.6 µM).

**Q.** `COc1ccc(C2C(C#N)=C(N)Oc3cc(O)ccc32)cc1` (stereo not given) was tested. Which MIC (Staphylococcus aureus) did it give?
**A.** The MIC was 125 µg/mL (≈ 425 µM).

**Q.** What about the MIC (Streptococcus pyogenes) of the same compound?
**A.** Its MIC is 125 µg/mL (≈ 425 µM).

**Q.** And the MIC (Pseudomonas aeruginosa)?
**A.** The MIC was 250 µg/mL (≈ 849 µM).

**Q.** And the MIC [1]?
**A.** The MIC was 250 µg/mL (≈ 849 µM).

**Q.** What about the MIC (Escherichia coli) of the same compound?
**A.** Its MIC is 250 µg/mL (≈ 849 µM).

**Q.** And the MIC (Aspergillus niger; MTCC 282, 24 h)?
**A.** The MIC was 500 µg/mL (≈ 1700 µM).

**Q.** `O=C(O)c1cn(C2CC2)c2cc(N3CCNCC3)c(F)cc2c1=O` [CIPROFLOXACIN] was tested. Which MIC (Staphylococcus aureus) did it give?
**A.** Its MIC is 50 µg/mL (≈ 151 µM).

**Q.** What about the MIC (Streptococcus pyogenes) of the same compound?
**A.** Its MIC is 50 µg/mL (≈ 151 µM).

**Q.** And the MIC (Escherichia coli)?
**A.** The MIC was 25 µg/mL (≈ 75.4 µM).

**Q.** With `COc1ccc(C2C(C#N)=C(N)Oc3c2ccc2ccccc32)cc1` (stereo not given) as the compound, how does the MIC (Staphylococcus aureus) read?
**A.** Its MIC is 500 µg/mL (≈ 1520 µM).

**Q.** And the MIC (Streptococcus pyogenes)?
**A.** The MIC was 500 µg/mL (≈ 1520 µM).

**Q.** What about the MIC (Pseudomonas aeruginosa) of the same compound?
**A.** Its MIC is 1000 µg/mL (≈ 3050 µM).

**Q.** What about the MIC [1] of the same compound?
**A.** The MIC was 1000 µg/mL (≈ 3050 µM).

**Q.** What about the MIC (Escherichia coli) of the same compound?
**A.** Its MIC is 500 µg/mL (≈ 1520 µM).

**Q.** What about the MIC (Aspergillus niger; MTCC 282, 24 h) of the same compound?
**A.** Its MIC is 500 µg/mL (≈ 1520 µM).

**Q.** With `COc1ccc(C2c3ccc4cccnc4c3Oc3[nH]c(=O)nc(N)c32)cc1` (stereo not given) as the compound, how does the MIC (Staphylococcus aureus) read?
**A.** Its MIC is 62.5 µg/mL (≈ 168 µM).

**Q.** What about the MIC (Streptococcus pyogenes) of the same compound?
**A.** The MIC was 125 µg/mL (≈ 336 µM).

**Q.** And the MIC (Pseudomonas aeruginosa)?
**A.** Its MIC is 125 µg/mL (≈ 336 µM).

**Q.** What about the MIC (Escherichia coli) of the same compound?
**A.** Its MIC is 125 µg/mL (≈ 336 µM).

**Q.** What about the MIC (Aspergillus niger; MTCC 282, 24 h) of the same compound?
**A.** Its MIC is 250 µg/mL (≈ 671 µM).

**Q.** What does the source list for `COc1ccc(C2C(C#N)=C(N)Oc3ccc4ccccc4c32)cc1` (stereo not given)?
**A.** MIC (Staphylococcus aureus): 250 µg/mL (≈ 761 µM); MIC (Streptococcus pyogenes): 250 µg/mL (≈ 761 µM); MIC (Pseudomonas aeruginosa): 500 µg/mL (≈ 1520 µM); MIC [1]: 1000 µg/mL (≈ 3050 µM); MIC (Escherichia coli): 150 µg/mL (≈ 457 µM); MIC (Aspergillus niger; MTCC 282, 24 h): 1000 µg/mL (≈ 3050 µM)

**Q.** How did the MIC (Aspergillus niger) turn out when NYSTATIN was run?
**A.** The MIC was 100 µg/mL.

**Q.** For `CC1(C)S[C@@H]2[C@H](NC(=O)[C@H](N)c3ccccc3)C(=O)N2[C@H]1C(=O)O` [AMPICILLIN], which MIC (Staphylococcus aureus) is on record?
**A.** Its MIC is 100 µg/mL (≈ 286 µM).

**Q.** And the MIC (Streptococcus pyogenes)?
**A.** The MIC was 250 µg/mL (≈ 715 µM).

**Q.** And the MIC (Pseudomonas aeruginosa)?
**A.** The MIC was 100 µg/mL (≈ 286 µM).

**Q.** And the MIC (Escherichia coli)?
**A.** The MIC was 100 µg/mL (≈ 286 µM).

Reference: ChEMBL document CHEMBL1275291, “Design, synthesis and in vitro evaluation of antitubercular and antimicrobial activity of some novel pyranopyrimidines” (2010)
